Most compounds without a hit are left out; they make up all but 0.89% or so of the library.
Arrestin-AP2 inh – blocks beta-arrestin peptide binding to AP2 adaptin. FITC-arrestin peptide / GST-AP2 beads, flow cytometry; AP2 beta2 appendage carries R879A mutation. inhibition, % at 10 µM. actives 0.31% (n = 340,000);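 active = inhibition above a set limit, near 3 SD of compounds lacking own fluorescence, cut at about 54% in these data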;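 also: plate controls were DMSO wells for no effect and 5 µM unlabelled arrestin peptide for full effect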
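test system = AP2 appendage R879A on GSH beads | buffer or medium = PBS plus Tween 20 (0.05%) and BSA (0.1%) | incubation = 12 min plus 1 h, RT | detection = bead flow cytometry, FITC channel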
hiPSC survival – hiPSC single-cell survival enhancement; ATPlite luminescence; 100% = ROCK inhibitor wells, 0% = DMSO; survival enhancement, % at 20 µM; actives 0.044% (n = 360,000); in the data active = survival enhancement above about 18%;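 also: cells exposed to compounds for 16 hours before the ATP read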
ABCB6 inh MLPCN – blocks the human ABCB6 transporter; Q9NP58; K562-ABCB6 porphyrin accumulation, flow cytometry, 1 h; hits give low values; fluorescence ratio to DMSO, % at 10 µM; actives 0.19% (n = 360,000);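 active = fluorescence ratio to DMSO below 75%, the collection mean minus 3 SD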;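 also: signal is porphyrin accumulated inside mitochondria; 100% equals median channel fluorescence of DMSO control wells; lower ratio means ABCB6 inhibition with less porphyrin fluorescence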
Target sequence (Q9NP58 whole entry, looked up): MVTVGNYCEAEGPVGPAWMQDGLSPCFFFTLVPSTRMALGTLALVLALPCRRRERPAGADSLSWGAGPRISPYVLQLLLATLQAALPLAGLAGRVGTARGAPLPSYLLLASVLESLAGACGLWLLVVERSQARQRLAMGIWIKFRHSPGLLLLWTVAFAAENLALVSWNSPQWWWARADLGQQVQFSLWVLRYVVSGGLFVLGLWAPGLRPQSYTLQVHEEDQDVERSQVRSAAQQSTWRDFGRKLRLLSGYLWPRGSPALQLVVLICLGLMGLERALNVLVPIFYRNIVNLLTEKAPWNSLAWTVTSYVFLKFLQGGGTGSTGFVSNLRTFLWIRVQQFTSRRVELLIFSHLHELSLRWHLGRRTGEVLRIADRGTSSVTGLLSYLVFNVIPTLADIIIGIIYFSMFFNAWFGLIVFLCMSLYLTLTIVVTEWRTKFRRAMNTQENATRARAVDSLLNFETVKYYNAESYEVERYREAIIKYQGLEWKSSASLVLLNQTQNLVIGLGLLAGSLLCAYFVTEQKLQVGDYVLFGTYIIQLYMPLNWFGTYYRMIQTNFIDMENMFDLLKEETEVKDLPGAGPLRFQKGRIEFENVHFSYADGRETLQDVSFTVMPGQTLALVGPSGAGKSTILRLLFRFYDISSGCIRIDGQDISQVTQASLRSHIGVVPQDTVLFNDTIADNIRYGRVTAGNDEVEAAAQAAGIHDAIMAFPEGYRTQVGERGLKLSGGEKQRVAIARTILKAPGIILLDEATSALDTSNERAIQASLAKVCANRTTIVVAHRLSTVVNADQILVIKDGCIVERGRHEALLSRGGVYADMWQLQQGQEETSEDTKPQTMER
PG9 Ab binder – binds the HIV-1 gp120 antibody PG9; inhibition, % at 6.7 µM; actives 0.43% (n = 360,000); TR-FRET gp120-PG9 antibody binding; in the data active = inhibition above about 8.5%
Arr AP2 CP1 – blocks beta-arrestin peptide binding to human AP2. AID 504908. shares compounds with Arrestin-AP2 inh. GST-AP2 beads, FITC arrestin peptide binding, flow cytometry; GST-fused beta2-adaptin appendage, R879A mutant. inhibition, % at 10 µM. actives 2% (n = 1,300);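 active = inhibition above a set limit, roughly 3 SD of non-fluorescent compound noise, cut at about 38% in these data; inactive = inhibition at or below that limit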;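 also: loss of bead fluorescence from 50 nM FITC arrestin peptide bound to appendage; 0% = negative control wells and 100% = excess unlabelled arrestin peptide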
GST-FITC bead – disrupts GST binding to glutathione beads, arrestin-AP2 artifact | AID 588338 | actives 2% (n = 1,300) | GST-fluorescein binding to GSH beads, fluorescence, counter-screen | shares compounds with Arrestin-AP2 inh | inhibition, % at 10 µM;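 active = inhibition above 50%, about 3 SD of the inhibition seen with non-fluorescent compounds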;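 also: fluorescein maleimide labelled GST captured on 4 micron glutathione beads; higher means more loss of bead fluorescence from quenching or blocked binding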
Numbers without * were called inactive; / = no result shown.

SMILES | Arrestin-AP2 inh | hiPSC survival | ABCB6 inh MLPCN | PG9 Ab binder | Arr AP2 CP1 | GST-FITC bead
Cn1c(SCC(=O)NC2CCCC2)nnc1-c1ccccn1 | 60.0* | -0.3 | 94.0 | -0.6 | -13.7 | -8.9
COc1ccc(C(=O)NNC(=O)CCCCC(=O)NNC(=O)c2ccc(OC)cc2)cc1 | 62.3* | -1.4 | 105.0 | -0.3 | 1.2 | -2.5
CC(OC(=O)C1CSC2(C)CCC(=O)N12)C(=O)Nc1ccc(F)cc1 (stereo not given) | -2.9 | 0.5 | 101.0 | 1.1 | -11.8 | -8.9
O=C(NCc1ccc(Cl)cc1)C1CCN(S(=O)(=O)c2cccc3nonc23)CC1 | 108.8* | -0.5 | 103.0 | -1.6 | 22.8 | 51.9*
O=C(NCc1ccc(F)cc1)c1cc(-c2cccs2)on1 | -6.7 | -2.0 | 96.0 | -1.1 | / | /
C[C@H](O)[C@@H]1C(=O)N2CCc3c([nH]c4cccc(-c5ccccc5)c34)[C@@H]2C[C@@H]1N(C)C(=O)c1ccco1 | / | / | / | -2.3 | / | /
CC(=O)CC(=O)Nc1ccccc1NC(C)=O | 19.9 | 1.5 | 79.0 | -0.5 | -4.1 | -5.1
COc1ccc(Nc2nc3cc(C)ccc3cc2C#N)c(OC)c1 | 90.8* | 2.2 | 80.0 | -0.5 | 11.9 | 75.5*
Cn1c(N)c(C(=O)COC(=O)c2ccccc2C(F)(F)F)c(=O)n(C)c1=O | -9.8 | 0.7 | 98.0 | -2.5 | -2.7 | -2.7
COc1ccccc1NS(=O)(=O)c1cccc(C(=O)NCC2(N3CCCCC3)CCCCC2)c1 | -7.1 | 0.1 | 101.0 | -0.4 | 7.6 | -9.4
O=C(O)COCC(=O)Nc1ccc2c(c1)ncn2CCc1ccccc1 | 57.5* | -0.1 | 100.0 | -2.2 | -5.3 | 0.6
COCc1cc(N2CCN(C(=O)OC(C)(C)C)C[C@H]2C)ccc1N1CCN(Cc2ccccc2)[C@H](C)C1 | / | / | / | -0.5 | / | /
CC1CCN(S(=O)(=O)N2CCC(C(=O)O)CC2)CC1 | 56.5* | 3.0 | 104.0 | -0.3 | 19.6 | -3.9
O=C(CCCn1c(=O)[nH]c2ccccc2c1=O)Nc1ccc(F)cc1 | 57.4* | 0.9 | 102.0 | 1.2 | -8.8 | -10.1
O=C(NCC1(N2CCOCC2)CCCCC1)c1cccc(S(=O)(=O)Nc2ccc(F)cc2)c1 | -8.4 | -0.1 | 93.0 | -0.2 | -1.6 | -0.6
COc1ccc(NC(=O)CC(C)=O)c(OC)c1 | -1.0 | -0.6 | 103.0 | -1.8 | 5.7 | -3.2
O=C(COC(=O)C1CCN(S(=O)(=O)c2cccs2)CC1)c1ccccc1 | 6.3 | 2.3 | 95.0 | 0.6 | / | /
COCc1cc(N2CCNC[C@@H]2C)ccc1N1CCN(Cc2ccccc2)[C@H](C)C1 | / | / | / | -0.3 | / | /
C[C@H](CO)N1C[C@H](C)[C@@H](CN(C)S(=O)(=O)c2ccccc2)Oc2ccc(NC(=O)Nc3ccccc3)cc2C1=O | 54.4* | -0.5 | 91.0 | 0.8 | 10.4 | -8.4
Cc1ccc(C)c(C2NC(=O)c3ccccc3N2)c1 (stereo not given) | 0.6 | -0.6 | 94.0 | 0.8 | / | /
CC(=NNC(=O)c1cccc(S(=O)(=O)N2CCCC2)c1)c1ccccc1 | -7.7 | 1.6 | 94.0 | -1.6 | / | /
Cc1ccc(C)c(Cn2nnc3c(=O)[nH]c(C4CCN(C(=O)c5cccs5)CC4)nc32)c1 | 25.2 | -1.5 | 83.0 | 1.8 | / | /
O=C(CCn1c(=O)[nH]c2ccccc2c1=O)Nc1ccccc1 | -13.9 | -3.3 | 93.0 | -0.5 | -14.6 | -6.7
COc1ccc(CC(NC(C)=O)C(=O)NC2CCN(c3nc(C)cc(C)c3C#N)CC2)cc1 (stereo not given) | 54.5* | 3.7 | 99.0 | -1.9 | 0.0 | -1.4
COC(=O)CC(=O)CC(NS(=O)(=O)c1ccc(C)cc1)c1ccccc1 (stereo not given) | / | / | / | 1.5 | / | /
SMILES | Arrestin-AP2 inh | hiPSC survival | ABCB6 inh MLPCN | PG9 Ab binder | Arr AP2 CP1 | GST-FITC bead
Cc1ccc(S(=O)(=O)CS(=O)(=O)c2ccc(C)cc2)cc1 | -5.8 | -1.3 | 191.0 | -1.1 | / | /
COc1ccc(Cl)cc1NC(=O)NCCN1CCNC1=O | 60.0* | 1.0 | 92.0 | -2.8 | 7.9 | -1.5
COC(=O)c1ccc(CN2C(=O)[C@]3(OCCC=C[C@H]3C)c3cc(OC)ccc32)cc1 | / | / | / | -0.9 | / | /
COc1ccc(S(=O)(=O)N(C)C[C@H]2Oc3ccc(NS(=O)(=O)c4cn(C)cn4)cc3C(=O)N([C@H](C)CO)C[C@@H]2C)cc1 | 73.0* | -1.8 | 89.0 | -0.7 | 0.2 | -3.4
CCCN1C(=O)c2n[nH]c(C)c2C1c1ccc(Br)cc1 (stereo not given) | / | / | / | -1.2 | / | /
CC(C)(C)C(=O)NCc1ccc(C(=O)CSc2nnc(-c3ccncc3)n2C2CC2)s1 | 62.4* | -0.1 | 100.0 | -0.2 | -11.5 | 2.1
CCCCNC(=O)N1c2ccccc2CC1C (stereo not given) | 57.2* | -0.6 | 103.0 | -0.6 | 13.4 | -8.8
COc1cc2nc(NC(=O)c3ccccc3)[nH]c(=O)c2cc1OC | -6.9 | -0.1 | 101.0 | 1.8 | / | /
C=CCn1c(-c2ccc(N)cc2)nc2ccccc21 | 21.4 | -2.4 | 99.0 | 0.4 | / | /
COc1ccc(OC)c2c1C(=O)C(Cl)=C(Cl)C2=O | 86.8* | 3.5 | 116.0 | 0.4 | 72.3* | 27.7
COc1ccc(NC(=O)Nc2cnccn2)c(OC)c1 | -5.7 | 0.1 | 100.0 | -1.4 | 10.9 | -5.0
CNC(=S)N1CCC(NC(=O)C23CC4CC(CC(C4)C2)C3)CC1 | 56.4* | 0.1 | 95.0 | -2.0 | 3.8 | -5.6
C=CCn1c(-c2ccc(OC)cc2)nc2ccccc21 | 97.9* | -2.5 | 98.0 | 0.1 | -12.0 | 2.0
Cc1nn(-c2ccc(F)cc2)c(Cl)c1/C=C/C(=O)OCC(=O)Nc1c(F)c(F)c(F)c(F)c1F | 104.1* | 18.6 | 97.0 | 1.5 | -3.6 | -1.9
COc1cc(C(=O)Nn2cnnc2)ccc1OC(F)F | 54.0* | 1.2 | 91.0 | -1.0 | -7.7 | -3.4
CCN=C1NC(c2ccc(C(F)(F)F)cc2)C(C(=O)OC)=C(C)N1Cc1ccccc1C(F)(F)F (stereo not given) | / | / | / | 1.0 | / | /
Cc1nc2ccc(F)cc2cc1C(=O)NCC1CCCO1 (stereo not given) | 104.8* | 0.4 | 111.0 | 1.9 | 10.5 | 0.4
COC(=O)[C@]12C[C@H](CC(=O)N3CCSCC3)C(=O)N(Cc3ccccc3)C1=C[C@H](C(C)C)O[C@@H]2C1CC1 | / | / | / | -1.8 | / | /
COc1ccc(N/C(=C\C(=O)c2ccccc2)c2ccccc2)cc1OC | / | / | / | -0.2 | / | /
Cc1[nH]nc2c1C(c1ccc(Br)cc1)N(Cc1ccccc1)C2=O (stereo not given) | / | / | / | -3.0 | / | /
CC1(C)N=C(SCC(=O)Nc2ccccc2)C(c2ccc(Cl)cc2)=N1 | 27.6 | -0.9 | 87.0 | -0.4 | / | /
COc1ccccc1NS(=O)(=O)c1ccc(C)c(C(=O)NCC2(N(C)C)CCCCC2)c1 | 6.4 | -2.3 | 97.0 | 0.5 | 2.7 | -3.8
CCOc1ccc(C(=O)Nn2cnnc2)cc1OCC | -3.8 | -0.5 | 93.0 | 0.1 | / | /
O=C(CCN1C(=O)/C(=C/c2ccccc2)SC1=S)NNC(=O)c1cccnc1 | 106.4* | 0.7 | 95.0 | 0.3 | 9.9 | 0.7
Cc1cccc(NS(=O)(=O)c2cccc(C(=O)NCC3(N4CCOCC4)CCCCC3)c2)c1 | -2.9 | -0.4 | 91.0 | 0.2 | 0.1 | -1.7
